From ChEMBL document CHEMBL1125311, “Inhibition of human leukocyte elastase. 4. Selection of a substituted cephalosporin (L-658,758) as a topical aerosol” (J Med Chem, 1992)

Assays:
[1] = Half-life value of the compound.; assay type: ADME
Summary of the method: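 Chemical stability: compound dissolved at 1 mg/mL in 0.5 M MOPS, pH 8.0, held at 25 °C in capped vial; aliquots quenched in 2% aqueous TFA and analysed by reverse-phase HPLC over one to two half-lives. Peak areas fit to first-order decay F(t)=A/2^(t/t1/2) to give t1/2.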

Cricetinae gen. sp. [2] = test: Compound was evaluated in vivo for inhibition of HLE-induced hemorrhage in hamster lung at 100 microg 30 min after administration; assay type: functional, Cricetulus griseus
Summary of the method: (§1)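 Hamster, intratracheal dosing of compound (per animal) 30 min before IT instillation of 50 μg HLE (50 units in Experimental); hemorrhage read 3 h later: lungs lavaged with saline, hemoglobin in lavage measured at 414 nm. Percent inhibition from drug-treated vs vehicle-treated hemorrhage; three animals per dose and time. Titration at 100, 30, 10, 3 μg/animal gives ED50.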

[3] = biological target: T1, Neutrophil elastase (Homo sapiens) (UniProt P08246)
T1 sequence (whole entry): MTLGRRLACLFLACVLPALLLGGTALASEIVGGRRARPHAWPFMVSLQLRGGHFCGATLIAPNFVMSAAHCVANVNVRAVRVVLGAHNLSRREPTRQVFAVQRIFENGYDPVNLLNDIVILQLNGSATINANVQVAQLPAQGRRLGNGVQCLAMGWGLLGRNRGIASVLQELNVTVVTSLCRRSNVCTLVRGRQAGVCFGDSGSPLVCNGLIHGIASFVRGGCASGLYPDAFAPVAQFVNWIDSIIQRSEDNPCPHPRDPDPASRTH

Cricetinae gen. sp. [4] = test: Compound was evaluated in vivo for inhibition of HLE-induced hemorrhage in hamster lung at 400 microg, 5 min after administration; assay type: functional, Cricetulus griseus
Cricetinae gen. sp. [5] = test: Compound was evaluated in vivo for inhibition of HLE-induced hemorrhage in hamster lung at 200 microg 1 hr after administration prior to HLE; assay type: functional, Cricetulus griseus
Summary of the method: (§2)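 Hamster duration protocol: 200 μg/animal given intratracheally 60, 120, 180 or 240 min before IT HLE instillation; hemorrhage scored after 3 h as hemoglobin (414 nm) in saline lung lavage, relative to vehicle-treated animals; three animals per point. T50 taken as time at which 50% inhibition is still obtained.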

Cricetinae gen. sp. [6] = test: Compound was evaluated in vivo for inhibition of HLE-induced hemorrhage in hamster lung at 200 microg 2 hr after administration prior to HLE; assay type: functional, Cricetulus griseus; summary of the method: as §2
Cricetinae gen. sp. [7] = test: Compound was evaluated in vivo for inhibition of HLE-induced hemorrhage in hamster lung at 200 microg 3h after administration prior to HLE; assay type: functional, Cricetulus griseus; summary of the method: as §2
Cricetinae gen. sp. [8] = test: Compound was evaluated in vivo for inhibition of HLE-induced hemorrhage in hamster lung at 200 microg 4 hr after administration prior to HLE; assay type: functional, Cricetulus griseus; summary of the method: as §2
Cricetinae gen. sp. [9] = test: Compound was evaluated in vivo for inhibition of HLE-induced hemorrhage in hamster lung at 30 ug 30 min after administration prior to HLE; assay type: functional, Cricetulus griseus; summary of the method: as §1
Cricetinae gen. sp. [10] = test: Compound was evaluated in vivo for inhibition of HLE-induced hemorrhage in hamster lung at 100 microg 30 min after administration prior to HLE; assay type: functional, Cricetulus griseus; summary of the method: as §1
Cricetinae gen. sp. [11] = test: Compound was evaluated in vivo for inhibition of HLE-induced hemorrhage in hamster lung at 10 ug 30 min after administration prior to HLE; assay type: functional, Cricetulus griseus; summary of the method: as §1
Neutrophil elastase [12] = biological target: T2, Neutrophil elastase (Homo sapiens, UniProt P08246); test: In vitro inhibitory activity against human leukocyte elastase
T2 sequence (P08246 whole entry): T1 sequence (whole entry)

Cricetinae gen. sp. [13] = test: Compound was evaluated in vivo for inhibition of HLE-induced hemorrhage in hamster lung at 30microg, 30 min after administration prior to HLE; assay type: functional, Cricetulus griseus; summary of the method: as §1
Cricetinae gen. sp. [14] = test: Compound was evaluated in vivo for inhibition of HLE-induced hemorrhage in hamster lung at 100 microg, 30 min after administration prior to HLE; assay type: functional, Cricetulus griseus; summary of the method: as §1
Cricetinae gen. sp. [15] = test: Compound was evaluated in vivo for inhibition of HLE-induced hemorrhage in hamster lung at 10microg, 30 min after administration prior to HLE; assay type: functional, Cricetulus griseus; summary of the method: as §1
Cricetinae gen. sp. [16] = test: Compound was evaluated in vivo for inhibition of HLE-induced hemorrhage in hamster lung at 100 microg, 30 min after administration; assay type: functional, Cricetulus griseus; summary of the method: as §1
Cricetinae gen. sp. [17] = test: Compound was evaluated in vivo for inhibition of HLE-induced hemorrhage in hamster lung at 200 microg, 2 hr after administration prior to HLE; assay type: functional, Cricetulus griseus; summary of the method: as §2
Cricetinae gen. sp. [18] = test: Compound was evaluated in vivo for inhibition of HLE-induced hemorrhage in hamster lung at 200 microg, 3h after administration prior to HLE; assay type: functional, Cricetulus griseus; summary of the method: as §2
Cricetinae gen. sp. [19] = test: Compound was evaluated in vivo for inhibition of HLE-induced hemorrhage in hamster lung at 3 ug 30 min after administration prior to HLE; assay type: functional, Cricetulus griseus; summary of the method: as §1
Neutrophil elastase [20] = biological target: T2, Neutrophil elastase; test: Inhibitory activity against Human Leukocyte Elastase
Cricetinae gen. sp. [21] = test: Inhibitory activity against Human Leukocyte Elastase by Lung Hemorrhage assay ( at 200 ug/animal); assay type: functional, Cricetulus griseus; summary of the method: as §2
Cricetinae gen. sp. [22] = test: Inhibitory activity against Human Leukocyte Elastase by Lung Hemorrhage assay (Effective dose at 15 microg); assay type: functional, Cricetulus griseus
Cricetinae gen. sp. [23] = test: Inhibitory activity against Human Leukocyte Elastase by Lung Hemorrhage assay (at 30 min); assay type: functional, Cricetulus griseus
Summary of the method: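 Hamster, intratracheal: test compound 100 μg/animal given 30 min before IT instillation of HLE (50 μg; text also says 50 units). Hemorrhage read 3 h after HLE: lungs lavaged with saline, hemoglobin measured at 414 nm. Percent inhibition from hemorrhage in drug-treated vs vehicle-treated animals; mean of three animals per dose and time.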

SMILES | half-life [1] [h] | k obs / 1 [3] [M⁻¹ s⁻¹] | Inhibition (Cricetinae gen. sp. [9]) [%] | Inhibition (Cricetinae gen. sp. [10]) [%] | Inhibition (Cricetinae gen. sp. [11]) [%] | also measured
CC[C@H]1C(=O)N2C(C(=O)OCc3ccc(C(=O)O)cc3)=C(COC(C)=O)CS(=O)(=O)[C@H]12 | 40 | 5700 |  |  |  | Inhibition (Cricetinae gen. sp. [2]): -32%
CO[C@H]1C(=O)N2C(C(=O)OC(C)(C)C)=C(COC(=O)CCC(=O)O)CS(=O)(=O)[C@H]12 |  |  |  |  |  | Inhibition (Cricetinae gen. sp. [4]): 98%
CO[C@H]1C(=O)N2C(C(=O)N(C)CCC(=O)O)=C(CSc3nc(=O)c(=O)[nH]n3C)CS(=O)(=O)[C@H]12 |  | 1000 | 74 | 96 | 45 | Inhibition (Cricetinae gen. sp. [5]): 95%; Inhibition (Cricetinae gen. sp. [6]): 87%; Inhibition (Cricetinae gen. sp. [7]): 46%; Inhibition (Cricetinae gen. sp. [8]): -23%
CO[C@H]1C(=O)N2C(C(=O)N(C)CC(=O)O)=C(CSc3ccccn3)CS(=O)(=O)[C@H]12 |  |  |  |  |  | Ki (Neutrophil elastase [12]): 43 µM; Inhibition (Cricetinae gen. sp. [13]): 46%; Inhibition (Cricetinae gen. sp. [14]): 76%; Inhibition (Cricetinae gen. sp. [15]): 35%
CO[C@H]1C(=O)N2C(C(=O)N(C)CC(=O)OC(C)(C)C)=C(CSc3nc(=O)c(=O)[nH]n3C)CS(=O)(=O)[C@H]12 |  | 19300 | 94 | 98 | 65 | Inhibition (Cricetinae gen. sp. [17]): 84%; Inhibition (Cricetinae gen. sp. [18]): 38%; Inhibition (Cricetinae gen. sp. [5]): 89%
CO[C@H]1C(=O)N2C(C(=O)N3CCCC3)=C(CSc3nc(=O)c(=O)[nH]n3C)CS(=O)(=O)[C@H]12 | 20 | 13400 | 60 | 95 | 30 | IC50 (Neutrophil elastase [20]): 2 µM; T50 (Cricetinae gen. sp. [21]): 240 min; ED50 (Cricetinae gen. sp. [22]): 30 µg; Inhibition (Cricetinae gen. sp. [5]): 88%; Inhibition (Cricetinae gen. sp. [6]): 87%; Inhibition (Cricetinae gen. sp. [7]): 64%; Inhibition (Cricetinae gen. sp. [8]): 50%; ED50 (Cricetinae gen. sp. [23]): 20 µg
CO[C@H]1C(=O)N2C(C(=O)N(C)CC(=O)OC(C)(C)C)=C(CSc3nnnn3CC(=O)O)CS(=O)(=O)[C@H]12 |  | 20500 | 59 | 91 | 20 | 

Now from value to compound, other results behind:

half-life [1] [h] | k obs / 1 [3] [M⁻¹ s⁻¹] | SMILES | Inhibition (Cricetinae gen. sp. [9]) [%] | Inhibition (Cricetinae gen. sp. [10]) [%] | Inhibition (Cricetinae gen. sp. [11]) [%] | also measured
> 50 | 30 | CC[C@H]1C(=O)N2C(C(=O)N(C)CC(=O)O)=C(COC(C)=O)CS(=O)(=O)[C@H]12 |  |  |  | 
 | 12000 | CO[C@H]1C(=O)N2C(C(=O)N3CCC(O)C3)=C(COC(C)=O)CS(=O)(=O)[C@H]12 (some centres undefined) |  |  |  | 
 | 600 | CO[C@H]1C(=O)N2C(C(=O)N(C)CC(=O)O)=C(COC(=O)NCc3ccccc3)CS(=O)(=O)[C@H]12 |  |  |  | Inhibition (Cricetinae gen. sp. [13]): 93%; Inhibition (Cricetinae gen. sp. [14]): 91%; Inhibition (Cricetinae gen. sp. [15]): 27%
 | 8600 | CO[C@H]1C(=O)N2C(C(=O)N(C)Cc3ccc(C(=O)O)cc3)=C(COC(C)=O)CS(=O)(=O)[C@H]12 |  |  |  | Inhibition (Cricetinae gen. sp. [16]): 65%
< 5 |  | CO[C@H]1C(=O)N2C(C(=O)N3CCC[C@@H]3C(=O)O)=C(COC(C)=O)CS(=O)(=O)[C@H]12 |  |  |  | Ki (Neutrophil elastase [12]): 3.4 µM
16 | 27000 | CO[C@H]1C(=O)N2C(C(=O)N3CCCC3)=C(COC(C)=O)CS(=O)(=O)[C@H]12 |  |  |  | 
46 |  | CO[C@H]1C(=O)N2C(C(=O)N3CCCC3C(=O)O)=C(CSc3nc(=O)c(=O)[nH]n3C)CS(=O)(=O)[C@H]12 (some centres undefined) | 86 | 100 | 80 | Ki (Neutrophil elastase [12]): 0.25 µM; Inhibition (Cricetinae gen. sp. [19]): 61%
